Source: ChEMBL document CHEMBL1145116, “Imidazo[1,2-b]pyridazines, novel nucleus with potent and broad spectrum activity against human picornaviruses: design, synthesis, and biological evaluation” (J Med Chem, 2003)
Converted amounts (≈) assume the structure as drawn.

Experiments:
rhinovirus B14 [1] = experiment: (§1) Antiviral activity was evaluated against rhino virus using PRA assay; assay type: functional, organism-based, human rhinovirus14; conditions: Rhinovirus B
Method in brief: (§2)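 Rhinovirus 14 was adsorbed for 1 h at room temperature onto confluent H-HeLa monolayers grown in medium 199 with 10% FBS. Cells were overlaid with agarose and growth medium (5% FBS) containing compound in DMSO (final DMSO 0.01%), then held at 37 °C under CO2 until plaques appeared in DMSO controls. Plates were formalin-fixed, crystal-violet stained and plaques counted, with duplicate wells averaged. IC50/IC90 were computed by Reed–Muench.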

rhinovirus B14 [2] = experiment: (§3) Cytopathic effect was evaluated against rhino virus usingCPE/XTT assay; assay type: functional, human rhinovirus14
Method in brief: (§4)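 HeLa cells were seeded at 10 000 per well in medium 199 with 5% FBS and grown overnight at 37 °C. Surviving cells were read with XTT (0.4 mg/mL) plus PMS after 3-4 h at 37 °C. IC50 (CPE inhibition) and TC50 (versus a no-drug, no-virus control) came from the linear portion of the dose–response curves.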

Human rhinovirus sp. [3] = experiment: as §1; assay type: functional, organism-based, human rhinovirus14; method in brief: as §2
Human rhinovirus sp. [4] = experiment: as §3; assay type: functional, human rhinovirus14; method in brief: as §4
rhinovirus A16 = experiment: Broad spectrum antiviral activity was evaluated against HRV-16; assay type: functional, organism-based; conditions: Rhinovirus A
Poliovirus 1 = experiment: Broad spectrum antiviral activity was evaluated against PV1; assay type: functional, organism-based; conditions: Enterovirus C
Coxsackievirus B3 = experiment: Broad spectrum antiviral activity was evaluated against CB3; assay type: functional, organism-based, and coxsackievirus b3; conditions: Enterovirus B
Coxsackievirus A21 [5] = experiment: Broad spectrum antiviral activity was evaluated against CA21C; assay type: functional, organism-based; conditions: Enterovirus C
rhinovirus A2 = experiment: Broad spectrum antiviral activity was evaluated against HRV-2; assay type: functional, organism-based, human rhinovirus2; conditions: Rhinovirus A
Human rhinovirus 1A = experiment: Broad spectrum antiviral activity was evaluated against HRV-1A; assay type: functional, organism-based, human rhinovirus1a
Coxsackievirus A21 [6] = experiment: Broad spectrum antiviral activity was evaluated against coxsackievirus A21 mouse muscle adapted (CA21M); assay type: functional, organism-based; conditions: Enterovirus C, Muscle tissue

SMILES	IC50 (rhinovirus B14 [1])	TC50 (rhinovirus B14 [2])	further results
CNC(=O)/C=C(/c1ccc(OC)cc1)c1ccc2nc(N)c(-c3ccc(F)cc3)n2n1	4.2 µg/mL (≈ 10.1 µM)	>10 µg/mL	
CNC(=O)/C=C(/c1ccccc1)c1ccc2nc(N)c(-c3ccc(F)cc3)n2n1	> 10 µg/mL		
CNC(=O)/C=C(\c1ccc(OC)cc1)c1ccc2nc(N)c(-c3ccc(F)cc3)n2n1	0.6 µg/mL (≈ 1.44 µM)	>10 µg/mL	
CNC(=O)/C=C(\c1ccc(C)cc1)c1ccc2nc(N)c(-c3ccc(F)cc3)n2n1	0.23 µg/mL (≈ 0.573 µM)	>10 µg/mL	
CNC(=O)/C=C(\c1ccccc1)c1ccc2nc(N)c(-c3ccc(F)cc3)n2n1	0.11 µg/mL (≈ 0.284 µM)	4.06 µg/mL (≈ 10.5 µM)	
Nc1nc2ccc(/C(=N/Nc3ccccc3)c3ccccc3)nn2c1-c1ccc(F)cc1	> 10 µg/mL	>10 µg/mL	
CCOC(=O)/C=C(\c1ccccc1)c1ccc2nc(N)c(-c3ccc(F)cc3)n2n1	> 10 µg/mL		
CNC(=O)/C=C(/c1ccc(C)cc1)c1ccc2nc(N)c(-c3ccc(F)cc3)n2n1	> 10 µg/mL	>10 µg/mL	
Nc1nc2ccc(/C(=N/O)c3ccccc3)nn2c1-c1ccc(F)cc1			IC50 (Human rhinovirus sp. [3]): 0.05 µg/mL (≈ 0.144 µM); TC50 (Human rhinovirus sp. [4]): >10 µg/mL
Nc1nc2ccc(/C(=N/O)c3ccccc3)nn2c1-c1ccccc1	0.04 µg/mL (≈ 0.121 µM)	>10 µg/mL	IC50 (rhinovirus A16): 0.06 µg/mL (≈ 0.182 µM); IC50 (Poliovirus 1): 0.04 µg/mL (≈ 0.121 µM); IC50 (Coxsackievirus B3): 0.05 µg/mL (≈ 0.152 µM); IC50 (Coxsackievirus A21 [5]): 0.04 µg/mL (≈ 0.121 µM); IC50 (rhinovirus A2): 0.03 µg/mL (≈ 0.0911 µM); IC50 (Human rhinovirus 1A): 0.05 µg/mL (≈ 0.152 µM); IC50 (Coxsackievirus A21 [6]): 0.02 µg/mL (≈ 0.0607 µM)
Nc1nc2ccc(C(=O)c3ccccc3)nn2c1-c1ccccc1			IC50 (Human rhinovirus sp. [3]): 7.19 µg/mL (≈ 22.9 µM)
CC(C)S(=O)(=O)n1c(N)nc2ccc(/C(=N/O)c3ccccc3)cc21 [ENVIROXIME]			IC50 (Human rhinovirus sp. [3]): 0.05 µg/mL (≈ 0.139 µM)
